Assay results reported in ChEMBL document CHEMBL4138312 (J Med Chem, 2018).

How the values were obtained:
[1] = biological target: T1, Tyrosine-protein kinase JAK1 (Homo sapiens, UniProt P23458); experiment: Inhibition of cytoplasmic recombinant human GST-tagged JAK1 (886 to 1154 residues) expressed in insect cells using FITC-C6-KKHTDDGYMPMSPGVA-NH as substrate after 10 mins by caliper assay
Method in brief: (§1)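 Biochemical kinase inhibition IC50 measured at 5 mM ATP. Values are the geometric mean of at least two independent experiments.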

[2] = biological target: Tyrosine-protein kinase JAK2 (Homo sapiens, UniProt O60674); experiment: Inhibition of recombinant human JAK2 (831 to 1132 residues) expressed in insect cells using 5FAM-GEEPLYWSFPAKKK-NH2 as substrate after 10 mins by caliper assay; method in brief: as §1
[3] = biological target: T2, Tyrosine-protein kinase JAK3 (Homo sapiens, UniProt P52333); experiment: Inhibition of recombinant human JAK3 (781 to 1124 residues) expressed in insect cells using 5FAM-GEEPLYWSFPAKKK-NH2 as substrate after 10 mins by caliper assay; method in brief: as §1
T2 sequence (P52333 whole entry): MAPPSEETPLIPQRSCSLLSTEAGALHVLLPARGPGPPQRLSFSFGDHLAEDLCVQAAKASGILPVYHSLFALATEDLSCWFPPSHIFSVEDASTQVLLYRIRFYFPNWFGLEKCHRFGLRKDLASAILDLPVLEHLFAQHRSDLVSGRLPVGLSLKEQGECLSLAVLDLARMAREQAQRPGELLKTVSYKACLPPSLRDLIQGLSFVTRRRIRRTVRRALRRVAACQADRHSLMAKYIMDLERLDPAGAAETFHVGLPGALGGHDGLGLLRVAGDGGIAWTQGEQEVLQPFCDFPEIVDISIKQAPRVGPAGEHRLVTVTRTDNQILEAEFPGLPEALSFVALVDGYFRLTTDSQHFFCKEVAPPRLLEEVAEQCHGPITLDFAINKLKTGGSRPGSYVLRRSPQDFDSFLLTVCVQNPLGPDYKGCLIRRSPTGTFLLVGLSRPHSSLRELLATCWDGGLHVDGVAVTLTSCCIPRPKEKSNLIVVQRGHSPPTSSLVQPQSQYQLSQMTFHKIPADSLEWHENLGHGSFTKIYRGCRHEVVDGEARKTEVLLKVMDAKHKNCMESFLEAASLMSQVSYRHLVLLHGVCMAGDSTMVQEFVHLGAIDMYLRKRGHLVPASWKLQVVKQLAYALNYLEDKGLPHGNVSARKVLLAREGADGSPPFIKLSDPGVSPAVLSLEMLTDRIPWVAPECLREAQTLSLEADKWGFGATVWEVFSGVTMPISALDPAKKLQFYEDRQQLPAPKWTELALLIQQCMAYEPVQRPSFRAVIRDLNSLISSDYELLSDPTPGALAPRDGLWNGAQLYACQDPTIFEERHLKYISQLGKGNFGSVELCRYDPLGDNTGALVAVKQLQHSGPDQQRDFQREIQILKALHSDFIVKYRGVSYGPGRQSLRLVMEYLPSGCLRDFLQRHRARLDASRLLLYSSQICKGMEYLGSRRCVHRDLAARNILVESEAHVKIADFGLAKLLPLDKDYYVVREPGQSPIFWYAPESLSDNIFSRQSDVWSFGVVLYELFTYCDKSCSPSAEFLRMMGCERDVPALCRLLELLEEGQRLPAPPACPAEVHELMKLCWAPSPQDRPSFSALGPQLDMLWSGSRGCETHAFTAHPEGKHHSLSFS

[4] = Octanol-water partition coefficient, log D of the compound in sodium phosphate buffer at pH 7.4 after 5 hrs by shake-flask assay; type: physicochemical
[5] = biological target: T1, Tyrosine-protein kinase JAK1; experiment: Inhibition of JAK1 in human NCI-H1975 cells assessed as reduction in STAT3 phosphorylation after 1 hr by ELISA; type: cell-based
Method in brief: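 Cellular mode-of-action assay in NCI-H1975 cells, read as inhibition of STAT3 phosphorylation. EC50 was derived.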

Homo sapiens = organism: Homo sapiens; experiment: Selectivity ratio of IC50 for recombinant human JAK2 (831 to 1132 residues) expressed in insect cell to IC50 for cytoplasmic recombinant human GST-tagged JAK1 (886 to 1154 residues) expressed in baculovirus
Method in brief: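 Biochemical IC50s measured against JAK1 and JAK2 at 5 mM ATP. Each IC50 is the geometric mean of at least two independent experiments. The ratio is the JAK2 IC50 divided by the JAK1 IC50.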

A549 = experiment: Antiproliferative activity against human A549 cells after 48 hrs by Alamar Blue based assay; type: functional; conditions: A549, 48 h
Method in brief: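 Antiproliferation assay in A549 cells, reported as GI50.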

[6] = biological target: Non-receptor tyrosine-protein kinase TYK2 (Homo sapiens, UniProt P29597); experiment: Inhibition of recombinant human N-terminal GST-tagged TYK2 (871 to 1187 residues) expressed in baculovirus expression system using 5FAM-GEEPLYWSFPAKKK-NH2 as substrate after 10 mins by caliper assay; method in brief: as §1
[7] = Intrinsic clearance in human liver microsomes; type: ADME, microsome; conditions: read-out: CLH

T1 sequence (P23458 whole entry, the tested form may be a part): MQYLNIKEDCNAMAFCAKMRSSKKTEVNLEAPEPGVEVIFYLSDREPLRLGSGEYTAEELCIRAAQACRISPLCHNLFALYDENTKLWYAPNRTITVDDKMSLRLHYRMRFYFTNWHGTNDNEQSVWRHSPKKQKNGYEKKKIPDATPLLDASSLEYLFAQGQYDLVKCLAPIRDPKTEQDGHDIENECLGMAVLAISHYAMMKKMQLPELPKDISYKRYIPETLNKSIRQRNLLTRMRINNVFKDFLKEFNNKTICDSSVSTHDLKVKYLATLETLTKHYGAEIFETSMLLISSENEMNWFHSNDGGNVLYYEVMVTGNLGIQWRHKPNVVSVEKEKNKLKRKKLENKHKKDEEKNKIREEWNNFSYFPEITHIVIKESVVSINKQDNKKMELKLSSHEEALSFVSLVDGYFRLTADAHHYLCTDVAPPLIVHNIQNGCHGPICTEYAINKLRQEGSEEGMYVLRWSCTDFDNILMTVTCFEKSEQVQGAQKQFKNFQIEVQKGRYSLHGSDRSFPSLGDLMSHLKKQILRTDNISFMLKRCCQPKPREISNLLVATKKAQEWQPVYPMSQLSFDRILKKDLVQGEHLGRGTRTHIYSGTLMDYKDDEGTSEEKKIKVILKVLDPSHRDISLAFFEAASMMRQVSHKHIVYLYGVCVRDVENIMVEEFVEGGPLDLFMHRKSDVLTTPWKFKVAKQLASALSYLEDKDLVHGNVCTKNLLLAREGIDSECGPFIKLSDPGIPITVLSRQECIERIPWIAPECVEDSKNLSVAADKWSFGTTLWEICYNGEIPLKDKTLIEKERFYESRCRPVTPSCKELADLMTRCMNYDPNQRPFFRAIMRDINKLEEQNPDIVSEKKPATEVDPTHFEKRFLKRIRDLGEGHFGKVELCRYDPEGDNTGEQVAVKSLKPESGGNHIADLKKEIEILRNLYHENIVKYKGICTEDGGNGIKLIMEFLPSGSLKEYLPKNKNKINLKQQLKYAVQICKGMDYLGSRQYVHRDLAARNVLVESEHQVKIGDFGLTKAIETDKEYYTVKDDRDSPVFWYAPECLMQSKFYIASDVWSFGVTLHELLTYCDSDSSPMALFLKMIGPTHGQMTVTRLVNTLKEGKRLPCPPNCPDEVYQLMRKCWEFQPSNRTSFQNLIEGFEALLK
Sequence of Tyrosine-protein kinase JAK2 (O60674 whole entry, the tested form may be a part): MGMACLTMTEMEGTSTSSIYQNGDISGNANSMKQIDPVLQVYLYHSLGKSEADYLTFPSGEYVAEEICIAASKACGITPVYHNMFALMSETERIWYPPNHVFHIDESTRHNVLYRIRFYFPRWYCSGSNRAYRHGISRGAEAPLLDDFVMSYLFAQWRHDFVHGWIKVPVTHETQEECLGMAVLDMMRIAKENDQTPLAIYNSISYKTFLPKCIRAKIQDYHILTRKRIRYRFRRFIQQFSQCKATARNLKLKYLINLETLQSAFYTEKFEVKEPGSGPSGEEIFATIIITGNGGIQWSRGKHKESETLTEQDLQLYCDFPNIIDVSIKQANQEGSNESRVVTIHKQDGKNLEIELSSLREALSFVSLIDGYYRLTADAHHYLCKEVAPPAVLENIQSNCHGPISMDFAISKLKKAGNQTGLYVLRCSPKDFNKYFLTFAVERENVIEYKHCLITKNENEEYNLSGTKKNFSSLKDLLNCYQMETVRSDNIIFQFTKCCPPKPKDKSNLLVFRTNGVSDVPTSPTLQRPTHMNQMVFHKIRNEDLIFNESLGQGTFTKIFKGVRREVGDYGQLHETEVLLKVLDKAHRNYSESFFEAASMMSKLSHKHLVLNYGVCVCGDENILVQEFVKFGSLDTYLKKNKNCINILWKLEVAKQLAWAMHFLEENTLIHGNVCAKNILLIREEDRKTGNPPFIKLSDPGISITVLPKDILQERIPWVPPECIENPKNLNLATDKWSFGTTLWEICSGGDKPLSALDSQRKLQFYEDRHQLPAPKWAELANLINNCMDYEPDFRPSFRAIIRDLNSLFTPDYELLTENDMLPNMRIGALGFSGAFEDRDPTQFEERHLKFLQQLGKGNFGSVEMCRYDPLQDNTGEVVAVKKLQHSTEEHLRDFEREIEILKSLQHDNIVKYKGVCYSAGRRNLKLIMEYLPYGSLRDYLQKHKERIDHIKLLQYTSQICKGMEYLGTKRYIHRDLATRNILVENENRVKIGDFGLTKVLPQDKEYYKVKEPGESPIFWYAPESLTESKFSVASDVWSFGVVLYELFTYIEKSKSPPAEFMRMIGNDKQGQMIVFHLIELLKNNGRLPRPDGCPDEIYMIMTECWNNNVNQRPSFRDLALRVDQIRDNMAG
Sequence of Non-receptor tyrosine-protein kinase TYK2 (P29597 whole entry, the tested form may be a part): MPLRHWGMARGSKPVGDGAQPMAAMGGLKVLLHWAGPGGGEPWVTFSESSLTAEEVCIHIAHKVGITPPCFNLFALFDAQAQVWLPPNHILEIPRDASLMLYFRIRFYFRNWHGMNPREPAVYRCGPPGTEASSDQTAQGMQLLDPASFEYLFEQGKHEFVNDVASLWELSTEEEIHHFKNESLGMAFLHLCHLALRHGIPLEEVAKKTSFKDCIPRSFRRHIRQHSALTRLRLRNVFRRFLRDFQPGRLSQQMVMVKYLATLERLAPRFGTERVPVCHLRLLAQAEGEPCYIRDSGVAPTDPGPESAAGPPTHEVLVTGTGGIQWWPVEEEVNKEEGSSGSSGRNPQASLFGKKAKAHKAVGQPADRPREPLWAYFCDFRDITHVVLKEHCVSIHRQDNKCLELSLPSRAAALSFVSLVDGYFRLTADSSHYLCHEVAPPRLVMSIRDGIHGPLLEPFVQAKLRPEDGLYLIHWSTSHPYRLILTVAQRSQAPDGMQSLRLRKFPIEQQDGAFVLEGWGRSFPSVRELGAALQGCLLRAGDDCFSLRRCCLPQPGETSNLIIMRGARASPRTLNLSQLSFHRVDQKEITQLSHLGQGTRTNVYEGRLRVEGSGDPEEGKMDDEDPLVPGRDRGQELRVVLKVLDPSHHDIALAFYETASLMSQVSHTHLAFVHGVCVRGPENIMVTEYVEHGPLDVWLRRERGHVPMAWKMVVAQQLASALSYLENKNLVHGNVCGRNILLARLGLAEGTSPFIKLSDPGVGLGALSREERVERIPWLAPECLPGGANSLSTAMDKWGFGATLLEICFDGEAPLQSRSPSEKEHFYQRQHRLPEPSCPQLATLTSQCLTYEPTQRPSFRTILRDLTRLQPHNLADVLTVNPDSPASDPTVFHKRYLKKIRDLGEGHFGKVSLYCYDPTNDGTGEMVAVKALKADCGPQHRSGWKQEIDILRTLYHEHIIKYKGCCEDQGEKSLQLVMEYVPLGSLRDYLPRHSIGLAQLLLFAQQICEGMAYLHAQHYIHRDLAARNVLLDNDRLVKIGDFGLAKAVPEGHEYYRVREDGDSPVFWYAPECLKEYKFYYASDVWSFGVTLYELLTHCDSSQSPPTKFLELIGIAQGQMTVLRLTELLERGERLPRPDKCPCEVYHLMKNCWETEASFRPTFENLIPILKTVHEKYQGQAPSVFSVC

SMILES | IC50 [1] [µM] | IC50 [2] [µM] | IC50 [3] [µM] | logD at 5 h [4] | EC50 [5] [µM] | Ratio IC50 (Homo sapiens) | GI50 (A549) [µM] | IC50 [6] [µM] | microsomal CLint [7] [µL/min/mg]
Cc1cnc(Nc2cc(N3C[C@@H](C)N[C@@H](C)C3)cc(S(C)(=O)=O)c2)nc1Nc1cccc(CO)c1 | 0.005 | 0.996 | > 30 | 1.24 | 0.325 | – | – | – | –
CN1CCN(c2cc(Nc3ncc(Br)c(Nc4cccc(CO)c4)n3)cc(S(C)(=O)=O)c2)CC1 | < 0.003 | 0.363 | 6.54 | 2.43 | – | > 120 | – | – | –
Cc1cnc(Nc2cc(N3CCNCC3)cc(S(C)(=O)=O)c2)nc1Nc1cccc(CO)c1 | < 0.003 | 0.951 | > 30 | 1.09 | 0.496 | – | – | – | –
CCC(CC)Nc1nc(Nc2cc(N3C[C@@H]4C[C@H]3CN4C)cnc2F)ncc1C | 0.029 | > 30 | > 30 | – | 0.044 | – | > 10 | > 30 | –
Cc1cnc(Nc2cc(N3C[C@@H]4C[C@H]3CN4C)cnc2F)nc1Nc1cccc(CO)c1 | 0.04 | > 30 | > 30 | – | 0.068 | – | 0.253 | – | –
CN1CCN(c2cc(Nc3ncc(Cl)c(Nc4cccc(CO)c4)n3)cc(S(C)(=O)=O)c2)CC1 | < 0.003 | 0.722 | 12.6 | 2.16 | – | > 240 | – | – | –
Cc1cnc(Nc2cc(N3C[C@@H]4C[C@H]3CN4C)cnc2F)nc1N[C@H](C)C(C)C | 0.026 | > 30 | – | – | 0.05 | – | – | 24.7 | –
Cc1cnc(Nc2cc(N3C[C@@H]4C[C@H]3CN4C)cc(S(C)(=O)=O)c2)nc1Nc1cccc(CO)c1 | < 0.003 | 1.18 | > 27.9 | 0.82 | 0.092 | – | – | – | 7.32
CN1CCN(c2cc(Nc3ncc(F)c(Nc4cccc(CO)c4)n3)cc(S(C)(=O)=O)c2)CC1 | 0.042 | 6.41 | > 30 | 1.84 | – | 150 | – | – | –
CC(=O)N1CCN(c2cc(Nc3ncc(C)c(Nc4cccc(CO)c4)n3)cc(S(C)(=O)=O)c2)CC1 | 0.01 | 0.347 | 24.6 | 1.74 | > 3 | – | – | – | –
Cc1cnc(Nc2cc(N3C[C@@H]4C[C@H]3CN4C)ccc2F)nc1Nc1cccc(CO)c1 | 0.117 | > 30 | > 30 | – | 0.101 | – | – | – | –
Cc1cnc(Nc2cc(N3CCOCC3)cc(S(C)(=O)=O)c2)nc1Nc1cccc(CO)c1 | 0.013 | 0.417 | > 30 | – | – | 32 | – | – | –
Cc1cnc(Nc2cccc(N3CCN(C)CC3)c2)nc1Nc1cccc(CO)c1 | 0.055 | 0.357 | 20.3 | – | – | 6.5 | – | – | –
CN1CCN(c2cc(Nc3nccc(Nc4cccc(CO)c4)n3)cc(S(C)(=O)=O)c2)CC1 | 0.003 to 0.1 | 13.9 | > 30 | 1.75 | – | 140 | – | – | –
Cc1cnc(Nc2cc(N3CCN(C)CC3)cc(S(C)(=O)=O)c2)nc1Nc1cccc(CO)c1 | < 0.003 | 0.929 | > 30 | 1.74 | 0.099 | > 309 | – | – | 59.5
Cc1cnc(Nc2cc(C(F)F)cc(N3C[C@@H]4C[C@H]3CN4C)c2)nc1Nc1cccc(CO)c1 | 0.016 | 0.376 | 18.1 | – | 0.037 | – | – | – | –
CN1CCN(c2cc(Nc3nccc(Nc4ccc(F)c(Cl)c4F)n3)cc(S(C)(=O)=O)c2)CC1 | < 0.003 | 0.036 | 0.464 | – | – | > 10 | – | – | –
Cc1cnc(Nc2cc(N3C[C@@H]4C[C@H]3CN4C)cc(C(F)F)c2F)nc1Nc1cccc(CO)c1 | 0.055 | > 30 | > 30 | – | 0.026 | – | – | – | –
COCCN1CCN(c2cc(Nc3ncc(C)c(Nc4cccc(CO)c4)n3)cc(S(C)(=O)=O)c2)CC1 | 0.012 | 1.03 | > 30 | 1.9 | 0.189 | – | – | – | –
Cc1cnc(Nc2cc(N3CCOCC3)cc(N3CCOCC3)c2)nc1Nc1cccc(CO)c1 | 0.004 | < 0.003 | 0.371 | – | – | < 0.75 | – | – | –
Cc1cnc(Nc2cc(N3CCN(CCO)CC3)cc(S(C)(=O)=O)c2)nc1Nc1cccc(CO)c1 | 0.006 | 0.817 | > 30 | 1.29 | > 3 | – | – | – | –
